# Results gathered from unrelated publications.
# Each line is one published result; the experiments were not run side by side.
# Target: Focal adhesion kinase 1 (PTK2, Homo sapiens, UniProt Q05397)
Compound,test,conditions,endpoint,value
CO[C@@H]1[C@H](N(C)C(=O)c2ccccc2)C[C@H]2O[C@]1(C)n1c3ccccc3c3c4c(c5c6ccccc6n2c5c31)C(=O)NC4,"enzyme activity, inhibitor",1 µM,inhibition,2%
COc1ccc2oc(-c3ccc4nc(N)oc4c3)c/c(=N\c3ccccc3NC(=O)CCN)c2c1,binding,1 µM,remaining binding,84%
C=CC(=O)N1CCC[C@@H](n2nc(-c3ccc(Oc4ccccc4)cc3)c3c(N)ncnc32)C1,"enzyme activity, inhibitor",1 µM,inhibition,5%
C[C@H]1CC[C@H](n2c3cnccc3c3cnc(Nc4ccc5c(n4)CCN(C(=O)CO)C5)nc32)CC1,"cell-free assay, inhibitor",1 µM,remaining signal,69%
Cc1cc(O)c(-c2ccc([C@@H](C)CN(C)C)cc2)c2c1[nH]c(=O)c1sccc12,"enzyme activity, inhibitor",0.1 µM,inhibition,8.92%
N#Cc1ccc(NC(=O)Nc2ccccc2)cc1,"cell-free assay, competition with immobilised ligand",25 µM,remaining binding,100%
CCCCC(=O)Nc1ccc(-c2ccc3ncn(CCC)c(=O)c3c2)cn1,"binding, competition with immobilised ligand",0.5 µM,remaining binding,87%
C#Cc1cc(-c2cc(Nc3nc(N[C@@H](C)c4ccc(F)cn4)ncc3Cl)n[nH]2)ccc1C=O,"enzyme activity, inhibitor",0.2 µM,inhibition,31.2%
C#Cc1cnc(Nc2ccnc(CO)c2)nc1Nc1ccccc1S(C)(=O)=NC#N (stereo not shown),cell-free assay,1 µM,remaining signal,40%
Cc1ccc(NC(=O)c2ccnc(C(F)(F)F)c2)cc1-c1cc(OCCO)nc(N2CCOCC2)c1,cell-free assay,1 µM,remaining signal,100%
